Assay results reported in ChEMBL document CHEMBL1134318, “Design, synthesis, and biological characterization of bivalent 1-methyl-1,2,5,6-tetrahydropyridyl-1,2,5-thiadiazole derivatives as selective muscarinic agonists” (J Med Chem, 2001).
pEC50, pKi: −log10 of the molar value. Values after ≈ are worked out from the molar mass of the structure shown.

Key:
[1] = Maximum release of beta-hexosaminidase was determined as a measure of degranulation; type: functional; parameters: reference not given here
Summary of the method: (§1)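 RBL-2H3 mast cell subclone stably transfected with human M4 receptor (>1 × 10^5 receptors/cell). Agonist action read as degranulation, i.e. hexosaminidase released into the supernatant, following earlier M1 methods. Dose-response data fit to a one-site stimulation model for Smax and EC50.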

[2] = target: T1, Muscarinic acetylcholine receptor M1 (Homo sapiens) (UniProt P11229); conditions: at 100 µM
T1 sequence (whole entry): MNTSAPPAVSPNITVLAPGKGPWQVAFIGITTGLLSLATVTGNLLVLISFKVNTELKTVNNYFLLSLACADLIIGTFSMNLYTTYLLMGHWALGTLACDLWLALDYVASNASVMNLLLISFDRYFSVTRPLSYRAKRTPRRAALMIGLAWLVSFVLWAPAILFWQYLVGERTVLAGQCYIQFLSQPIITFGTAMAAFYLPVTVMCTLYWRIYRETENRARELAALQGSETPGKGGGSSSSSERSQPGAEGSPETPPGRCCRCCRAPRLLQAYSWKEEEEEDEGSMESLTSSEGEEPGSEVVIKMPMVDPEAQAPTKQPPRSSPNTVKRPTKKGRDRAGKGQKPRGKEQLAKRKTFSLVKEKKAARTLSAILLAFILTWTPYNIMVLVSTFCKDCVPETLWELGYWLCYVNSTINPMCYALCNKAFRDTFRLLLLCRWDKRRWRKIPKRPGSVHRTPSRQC

[3] = Solubility in deionized water.; type: physicochemical; conditions: read-out: S
[4] = Solubility in Kreb-Heinsleit buffer.; type: physicochemical
[5] = target: T2, Muscarinic acetylcholine receptor M1 (Homo sapiens, UniProt P11229); assay: Agonistic activity against M1 muscarinic receptor expressed in NIH 3T3 cells; type: functional, cell-based, NIH3T3
T2 sequence (P11229 whole entry): T1 sequence (whole entry)

[6] = target: T3, Muscarinic acetylcholine receptor M4 (Homo sapiens, UniProt P08173); assay: Agonist activity against M4 muscarinic receptor expressed in RBL-2H3 Mast cells.; type: functional, cell-based; summary of the method: as §1
T3 sequence (P08173 whole entry): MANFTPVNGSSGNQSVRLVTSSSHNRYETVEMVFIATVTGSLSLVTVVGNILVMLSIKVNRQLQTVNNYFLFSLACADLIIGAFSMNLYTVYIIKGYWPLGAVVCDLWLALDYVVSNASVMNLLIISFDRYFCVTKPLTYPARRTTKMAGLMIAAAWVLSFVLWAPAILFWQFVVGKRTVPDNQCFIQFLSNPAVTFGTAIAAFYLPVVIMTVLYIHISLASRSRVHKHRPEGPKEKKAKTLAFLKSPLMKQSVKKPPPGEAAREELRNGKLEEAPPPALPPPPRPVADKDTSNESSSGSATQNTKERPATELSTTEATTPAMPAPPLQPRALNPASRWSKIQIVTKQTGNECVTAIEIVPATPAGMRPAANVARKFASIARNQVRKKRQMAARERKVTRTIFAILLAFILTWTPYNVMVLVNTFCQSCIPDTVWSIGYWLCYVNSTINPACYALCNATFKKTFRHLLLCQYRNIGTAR

[7] = target: T4, Muscarinic acetylcholine receptor M5 (Homo sapiens) (UniProt P08912); assay: Maximal level of stimulation as a percentage above basal levels.; type: functional
T4 sequence (whole entry): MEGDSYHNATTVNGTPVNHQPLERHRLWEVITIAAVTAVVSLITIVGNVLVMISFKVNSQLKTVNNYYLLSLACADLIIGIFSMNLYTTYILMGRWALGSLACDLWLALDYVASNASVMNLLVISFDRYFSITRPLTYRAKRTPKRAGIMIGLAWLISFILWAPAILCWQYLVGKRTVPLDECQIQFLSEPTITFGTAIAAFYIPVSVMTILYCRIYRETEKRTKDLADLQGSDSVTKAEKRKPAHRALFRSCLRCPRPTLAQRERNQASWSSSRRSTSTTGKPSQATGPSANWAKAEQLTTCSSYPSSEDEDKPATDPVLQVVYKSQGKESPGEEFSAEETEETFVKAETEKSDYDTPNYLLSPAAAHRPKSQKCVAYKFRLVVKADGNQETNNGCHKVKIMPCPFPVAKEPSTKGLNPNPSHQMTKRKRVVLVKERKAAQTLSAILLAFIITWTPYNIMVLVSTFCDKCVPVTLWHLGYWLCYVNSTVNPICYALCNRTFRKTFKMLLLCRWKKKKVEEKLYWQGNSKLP

[8] = target: T2, Muscarinic acetylcholine receptor M1; assay: (§2) Binding affinity towards M1 muscarinic receptor expressed in A9 L cells by displacing [3H](R)-QNB radioligand.
[9] = target: T2, Muscarinic acetylcholine receptor M1; assay: Agonistic activity against M1 muscarinic receptor expressed in A9 L cells.; type: functional, cell-based, A9L
[10] = target: T2, Muscarinic acetylcholine receptor M1; assay: as §2; type: cell-based, L929
Summary of the method: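 Competition binding on A9 L cell membrane homogenates (human M1) with 0.1 nM [3H]-(R)-QNB and 14 test-ligand concentrations, 0.01 nM to 3 mM. Buffer 25 mM sodium phosphate pH 7.4 with 5 mM MgCl2, 2 h at room temperature.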

[11] = target: T1, Muscarinic acetylcholine receptor M1 (Homo sapiens); assay: Agonist activity at M1 receptor coupled to phosphoinositide metabolism at 100 uM expressed as percent stimulation above basal levels relative to carbachol response; type: functional
Summary of the method: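 Stably transfected A9 L cells (and/or NIH 3T3) expressing human M1 receptor; agonist-stimulated accumulation of [3H]-inositol phosphates measured at 100 µM test ligand. […] Mean (SEM) of two to five assays per compound.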

[12] = target: T3, Muscarinic acetylcholine receptor M4; assay: Agonist activity against human M4 muscarinic receptor expressed in RBL-2H3 Mast cells; type: functional, cell-based; summary of the method: as §1

Compound	Max release [1] [%]	PI metabolism [2] [%]	pEC50 [6]	pKi [8]	pEC50 [9]	other results
CN1CCC=C(c2nsnc2OCCOCCOCCOCCOc2nsnc2C2=CCCN(C)C2)C1	43	56	8.28			solubility [3]: > 1000 mg/mL; solubility [4]: 0.02 mg/mL (≈ 0.0362 mM); pEC50 [5]: 6.54; Smax [7]: -3.7%
CN1CCC=C(c2nsnc2OCCCCCCCCOc2nsnc2C2=CCCN(C)C2)C1	1	8.2	< 4.00			
CN1CCC=C(c2nsnc2SCCCCCCCCSc2nsnc2C2=CCCN(C)C2)C1				8.30	6.04	
CN1CCC=C(c2nsnc2OCCOCCOCCOCCOCCOc2nsnc2C2=CCCN(C)C2)C1		< 10		8.82		
CN1CCC=C(c2nsnc2SCCCSc2nsnc2C2=CCCN(C)C2)C1				8.92	6.46	
CN1CCC=C(c2nsnc2OCCOCCOCCOc2nsnc2C2=CCCN(C)C2)C1		< 10				
CN1CCC=C(c2nsnc2OCCCCCCCCCOc2nsnc2C2=CCCN(C)C2)C1	61	27	4.70	9.08		
CN1CCC=C(c2nsnc2OCCOCCOc2nsnc2C2=CCCN(C)C2)C1						pKi [10]: 8.31; Stimulation [11]: < 10%
CCCCCCOc1nsnc1C1=CCCN(C)C1		47				
CN1CCC=C(c2nsnc2SCCCCSc2nsnc2C2=CCCN(C)C2)C1				9.03	6.24	
CN1CCC=C(c2nsnc2OCCCCCCCCCCOc2nsnc2C2=CCCN(C)C2)C1	24	76	5.96			solubility [3]: 25 mg/mL (≈ 46.9 mM); solubility [4]: 0.004 mg/mL (≈ 0.00751 mM)
CN1CCC=C(c2nsnc2SCCCCCCCCCCCCSc2nsnc2C2=CCCN(C)C2)C1	54		9.00	9.16	4.89	
CN1CCC=C(c2nsnc2SCCCCCCCSc2nsnc2C2=CCCN(C)C2)C1				8.12	6.74	
CN1CCC=C(c2nsnc2SCCCCCSc2nsnc2C2=CCCN(C)C2)C1				7.85	7.10	
CN1CCC=C(c2nsnc2OCCCCOc2nsnc2C2=CCCN(C)C2)C1		21				
CN1CCC=C(c2nsnc2OCCCCCCCOc2nsnc2C2=CCCN(C)C2)C1	4	-3	< 4.00			
CN1CCC=C(c2nsnc2SCCCCCCCCCCCSc2nsnc2C2=CCCN(C)C2)C1	29		8.33	9.24	5.82	
CN1CCC=C(c2nsnc2OCCOc2nsnc2C2=CCCN(C)C2)C1	39					Stimulation [11]: 50%; pEC50 [12]: 5.41
CN1CCC=C(c2nsnc2SCCCCCCCCCSc2nsnc2C2=CCCN(C)C2)C1				7.77	6.92	
CC(=O)OCC[N+](C)(C)C						Smax [7]: 99%
CN1CCC=C(c2nsnc2OCCCOc2nsnc2C2=CCCN(C)C2)C1		21				
CN1CCC=C(c2nsnc2SCCCCCCSc2nsnc2C2=CCCN(C)C2)C1				9.06	6.23	
CN1CCC=C(c2nsnc2SCCCCCCCCCCSc2nsnc2C2=CCCN(C)C2)C1	61		9.22	9.49	5.68	
CN1CCC=C(c2nsnc2OCCCCCOc2nsnc2C2=CCCN(C)C2)C1		-1				
CN1CCC=C(c2nsnc2OCCOCCOCCOCCOCCOCCOc2nsnc2C2=CCCN(C)C2)C1		< 10		8.72		
C[N+](C)(C)CCOC(N)=O	87					Smax [7]: 110%
CN1CCC=C(c2nsnc2OCCCCCCCCCCCCOc2nsnc2C2=CCCN(C)C2)C1	57	84	8.85	8.80		solubility [3]: 20 mg/mL (≈ 35.7 mM); solubility [4]: 0.0017 mg/mL (≈ 0.00303 mM)
CN1CCC=C(c2nsnc2SCCSc2nsnc2C2=CCCN(C)C2)C1				7.70	6.36	
CN1CCC=C(c2nsnc2OCCCCCCOc2nsnc2C2=CCCN(C)C2)C1	3	18	< 4.00			
